Test results: ChEMBL document CHEMBL1155470, “Colloid formation by drugs in simulated intestinal fluid” (J Med Chem, 2010)
Calls of active or inactive are those of the source. The calls are words filed in the database; no cut-off is given here.

Assays:
Cruzipain [1] = molecular target: T1, Cruzipain (Trypanosoma cruzi, UniProt P25779); assay: Inhibition of Trypanosoma cruzi cruzaine preincubated for 5 mins before substrate addition by fluorescence assay in presence of 0.01% Triton X-100
Cruzipain [2] = molecular target: T1, Cruzipain; assay: Inhibition of Trypanosoma cruzi cruzaine preincubated for 5 mins before substrate addition by fluorescence assay in absence of Triton X-100
[3] = Colloidal aggregation in fed state simulated intestinal fluid assessed as colloid radius at 10 uM by dynamic light scattering assay in presence of 1% DMSO; details: simulated gi fluid
[4] = Colloidal aggregation in fed state simulated intestinal fluid by dynamic light scattering assay in presence of 0.6% DMSO; type: physicochemical; details: simulated gi fluid
Outline: (§1)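 Concentrated DMSO stocks diluted into filtered FeSSIF: blank FeSSIF plus 15 mM sodium taurocholate and 3.75 mM lecithin, dissolved at 37 °C. Final DMSO 1% unless otherwise noted. Particle size by dynamic light scattering at 826.6 nm, detector at 90°, 100% laser power. Values are averages of three or more independent measurements at room temperature.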

[5] = Colloidal aggregation in fed state simulated intestinal fluid assessed as colloid radius at 120 uM by dynamic light scattering assay in presence of 1% DMSO; type: physicochemical; details: simulated gi fluid; outline: as §1
[6] = Colloidal aggregation in phosphate buffer at 50 uM by transmission electron microscopy in presence of 0.5% DMSO; type: physicochemical
Outline: (§2)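 Drug DMSO stocks diluted into 50 mM phosphate buffer. Samples adsorbed ~30 s onto glow-discharged formvar/carbon-coated copper grids and negatively stained with 2% ammonium molybdate. Imaged by transmission electron microscopy at 80 kV, standard magnification 25 000.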

[7] = Colloidal aggregation in fed state simulated intestinal fluid assessed as colloid radius at 20 uM by dynamic light scattering assay in presence of 1% DMSO; type: physicochemical; details: simulated gi fluid; outline: as §1
[8] = Colloidal aggregation in fed state simulated intestinal fluid at 100 uM by transmission electron microscopy in presence of 1% DMSO; type: physicochemical; details: simulated gi fluid
Outline: (§3)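 Drug DMSO stocks diluted into FeSSIF. Samples adsorbed ~30 s onto glow-discharged formvar/carbon-coated copper grids and negatively stained with 2% ammonium molybdate. Viewed by transmission electron microscopy at 80 kV, standard magnification 25 000, calibrated with catalase crystals and ferritin.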

[9] = Colloidal aggregation in fed state simulated intestinal fluid assessed as colloid radius at 2.5 uM by dynamic light scattering assay in presence of 1% DMSO; type: physicochemical; details: simulated gi fluid; outline: as §1
[10] = Colloidal aggregation in fed state simulated intestinal fluid by dynamic light scattering-based beads autocorrelation assay in presence of 1% DMSO; type: physicochemical; details: simulated gi fluid
Outline: (§4)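 FeSSIF samples examined by DLS (826.6 nm laser, 90° detector, room temperature), comparing autocorrelation curves with blank FeSSIF. The micelle background was checked with 200 nm calibration beads diluted in FeSSIF. Drug samples were made by diluting DMSO stocks into filtered FeSSIF (15 mM taurocholate, 3.75 mM lecithin).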

[11] = Binding affinity to beta-lactamase AmpC at 200 uM after 30 mins by SDS-PAGE
Outline: (§5)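 Cosedimentation in FeSSIF, with and without 2 μg AmpC β-lactamase added per sample. Samples centrifuged at 16000g for 30 min at room temperature. Supernatant removed completely; pellets resuspended in DMSO plus 50 mM KPi pH 7.0 and run on SDS-PAGE. Protein detected by silver staining. Drug-only pellets included as background controls.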

[12] = Aggregation-based binding affinity to beta-lactamase AmpC at 200 uM in fed state simulated intestinal fluid after 30 mins by silver staining in presence of 2% DMSO; outline: as §5
[13] = Colloidal aggregation in fed state simulated intestinal fluid assessed as percent of drug in fraction after centrifugation by UV-visible spectrophotometry in presence of 3% DMSO; details: simulated gi fluid
[14] = Colloidal aggregation in fed state simulated intestinal fluid at 450 uM by dynamic light scattering-based beads autocorrelation assay in presence of 1.8% DMSO; type: physicochemical; details: simulated gi fluid; outline: as §4
[15] = Colloidal aggregation in fed state simulated intestinal fluid by dynamic light scattering assay in presence of 1.8% DMSO; type: physicochemical; details: simulated gi fluid; outline: as §1
[16] = Colloidal aggregation in fed state simulated intestinal fluid assessed as colloid radius at 450 uM by dynamic light scattering assay in presence of 1% DMSO; type: physicochemical; details: simulated gi fluid; outline: as §1
[17] = Colloidal aggregation in fed state simulated intestinal fluid assessed as colloid radius at 50 uM by dynamic light scattering assay in presence of 1% DMSO; type: physicochemical; details: simulated gi fluid; outline: as §1
[18] = Colloidal aggregation in fed state simulated intestinal fluid assessed as colloid radius at 250 uM by dynamic light scattering assay in presence of 1% DMSO; type: physicochemical; details: simulated gi fluid; outline: as §1
[19] = Colloidal aggregation in fed state simulated intestinal fluid by dynamic light scattering assay in presence of 0.5% DMSO; type: physicochemical; details: simulated gi fluid; outline: as §1
[20] = Colloidal aggregation in fed state simulated intestinal fluid at 600 uM by dynamic light scattering-based beads autocorrelation assay in presence of 6% DMSO; type: physicochemical; details: simulated gi fluid; outline: as §4
[21] = Colloidal aggregation in fed state simulated intestinal fluid by dynamic light scattering assay in presence of 6% DMSO; type: physicochemical; details: simulated gi fluid; outline: as §1
[22] = Colloidal aggregation in fed state simulated intestinal fluid assessed as colloid radius at 600 uM by dynamic light scattering assay in presence of 6% DMSO; details: simulated gi fluid
[23] = Colloidal aggregation in fed state simulated intestinal fluid assessed as colloid radius at 500 uM by dynamic light scattering assay in presence of 1% DMSO; type: physicochemical; details: simulated gi fluid; outline: as §1
[24] = Colloidal aggregation in fed state simulated intestinal fluid at 200 uM by transmission electron microscopy in presence of 1% DMSO; type: physicochemical; details: simulated gi fluid; outline: as §3
[25] = Colloidal aggregation in phosphate buffer at 100 uM by transmission electron microscopy in presence of 0.2% DMSO; type: physicochemical; outline: as §2
[26] = Colloidal aggregation in fed state simulated intestinal fluid by dynamic light scattering assay in presence of 0.75% DMSO; type: physicochemical; details: simulated gi fluid; outline: as §1
[27] = Colloidal aggregation in fed state simulated intestinal fluid assessed as colloid radius at 150 uM by dynamic light scattering assay in presence of 0.75% DMSO; type: physicochemical; details: simulated gi fluid; outline: as §1

T1 sequence (P25779 whole entry): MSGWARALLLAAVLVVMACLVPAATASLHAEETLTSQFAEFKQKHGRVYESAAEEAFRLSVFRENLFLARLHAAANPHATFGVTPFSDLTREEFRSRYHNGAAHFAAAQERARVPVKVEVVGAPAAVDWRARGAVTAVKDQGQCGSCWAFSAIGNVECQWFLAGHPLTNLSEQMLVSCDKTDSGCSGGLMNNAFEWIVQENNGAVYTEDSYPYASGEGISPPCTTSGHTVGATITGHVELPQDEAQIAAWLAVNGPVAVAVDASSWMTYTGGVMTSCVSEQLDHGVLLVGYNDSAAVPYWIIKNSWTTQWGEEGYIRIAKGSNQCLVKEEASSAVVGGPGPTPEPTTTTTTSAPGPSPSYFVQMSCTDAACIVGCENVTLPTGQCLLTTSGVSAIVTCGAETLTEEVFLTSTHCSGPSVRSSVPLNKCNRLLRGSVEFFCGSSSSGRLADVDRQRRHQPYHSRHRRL

`CSc1nc2cc(Cl)c(Oc3cccc(Cl)c3Cl)cc2[nH]1` [TRICLABENDAZOLE] showed an IC50 (Cruzipain [1]) greater than 200 µM, an IC50 (Cruzipain [2]) of 15 µM and an Activity [3] of 93 nm.
Work on `COC(=O)[C@H](c1ccccc1Cl)N1CCc2sccc2C1` [CLOPIDOGREL BISULFATE] yielded an IC50 (Cruzipain [1]) greater than 300 µM and an IC50 (Cruzipain [2]) of 123 µM.
For `Cc1ccc(-c2cc(C(F)(F)F)nn2-c2ccc(S(N)(=O)=O)cc2)cc1` [CELECOXIB], the Activity [4] was 120 µM, the Activity [5] was 161.8 nm and the IC50 (Cruzipain [1]) was greater than 400 µM. The IC50 (Cruzipain [2]) was 126 µM.
In the case of `CCC(C)n1ncn(-c2ccc(N3CCN(c4ccc(OCC5COC(Cn6cncn6)(c6ccc(Cl)cc6Cl)O5)cc4)CC3)cc2)c1=O` (stereo not given) [ITRACONAZOLE], the Activity [6] is reported as “Active”, the Activity [7] is reported as 64.5 nm and the Activity [8] is reported as “Active”. The Activity [9] was 138.1 nm, the Activity [10] was “Active” and the Activity [11] was “inactive”. The Activity [12] was “Active”, the “Percent of drug in fraction” value [13] was 6.9% and the IC50 (Cruzipain [1]) was greater than 200 µM. The IC50 (Cruzipain [2]) was 3 µM.
For `CC(C)OC(=O)C(C)(C)Oc1ccc(C(=O)c2ccc(Cl)cc2)cc1` [FENOFIBRATE], the Activity [14] was “Active”, the Activity [15] was 450 µM and the Activity [16] was 113.8 nm. The IC50 (Cruzipain [1]) was greater than 500 µM, the IC50 (Cruzipain [2]) was 61 µM and the Activity [3] was 129 nm.
With `Cc1c(C)c2c(c(C)c1OC(=O)c1cccnc1)CC[C@@](C)(CCC[C@H](C)CCC[C@H](C)CCCC(C)C)O2` (racemic) the Activity [10] was “Active”, the Activity [17] was 55.7 nm and the IC50 (Cruzipain [1]) was greater than 400 µM. It also gave an IC50 (Cruzipain [2]) of 98 µM and an Activity [3] of 104.1 nm.
Work on `COc1cc2ncnc(Nc3ccc(F)c(Cl)c3)c2cc1OCCCN1CCOCC1` [GEFITINIB] yielded an Activity [18] of 160.1 nm, an Activity [19] of 250 µM and an IC50 (Cruzipain [1]) of 148 µM. It also gave an IC50 (Cruzipain [2]) of 88 µM.
For `CC(C)/N=c1\cc2n(-c3ccc(Cl)cc3)c3ccccc3nc-2cc1Nc1ccc(Cl)cc1` [CLOFAZIMINE], the Activity [20] was “Active”, the Activity [21] was 600 µM and the Activity [22] was 103.7 nm. It also gave an IC50 (Cruzipain [1]) of 40 µM, an IC50 (Cruzipain [2]) of 6 µM and an Activity [3] of 356.1 nm.
With `CN(C)CCCN1c2ccccc2Sc2ccc(Cl)cc21.Cl` [CHLORPROMAZINE HYDROCHLORIDE] the Activity [23] was 29.2 nm.
For `CN(C)c1ccc2nc3ccc(N(C)C)cc3[s+]c2c1.[Cl-]` [METHYLENE BLUE ANHYDROUS], the Activity [7] was 95.9 nm, the Activity [24] was “Active” and the Activity [10] was “Active”. For the same compound, the Activity [25] was “Active”, the Activity [26] was 150 µM and the Activity [27] was 52.6 nm.
Work on `COC(=O)C1=C(C)NC(C)=C(C(=O)OCCN2CCN(C(c3ccccc3)c3ccccc3)CC2)C1c1cccc([N+](=O)[O-])c1` (stereo not given) [MANIDIPINE 6300] yielded an Activity [9] of 125.6 nm, an IC50 (Cruzipain [1]) greater than 100 µM and an IC50 (Cruzipain [2]) of 6 µM.
